Reference: ChEMBL document CHEMBL1828559, “Synthesis and characterization of high-affinity 4,4-difluoro-4-bora-3a,4a-diaza-s-indacene-labeled fluorescent ligands for human β-adrenoceptors” (J Med Chem, 2011)
Active and inactive are the calls of the source. No cut-off for these calls is given here.

Assays:
[1] = biological target: T1, Beta-2 adrenergic receptor (Homo sapiens, UniProt P07550); test: Displacement of [3H]-CGP 12177 from human beta-2 adrenergic receptor expressed in CHOK1 cells; format: cell-based, CHO-K1
Target sequence in this assay (P07550 whole entry): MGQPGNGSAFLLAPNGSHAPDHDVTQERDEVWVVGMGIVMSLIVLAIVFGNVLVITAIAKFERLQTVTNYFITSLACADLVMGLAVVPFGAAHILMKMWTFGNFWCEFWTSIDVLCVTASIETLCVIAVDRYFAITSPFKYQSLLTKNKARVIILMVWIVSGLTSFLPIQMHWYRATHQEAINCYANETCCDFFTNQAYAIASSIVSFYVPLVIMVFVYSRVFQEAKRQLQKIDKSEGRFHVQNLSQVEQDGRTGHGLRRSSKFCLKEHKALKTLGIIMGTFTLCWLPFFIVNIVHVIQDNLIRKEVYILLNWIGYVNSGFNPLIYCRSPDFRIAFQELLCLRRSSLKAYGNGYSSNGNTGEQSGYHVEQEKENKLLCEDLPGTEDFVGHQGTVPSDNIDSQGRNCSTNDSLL

[2] = biological target: T1, Beta-2 adrenergic receptor; test: Antagonist activity at human beta-2 adrenergic receptor expressed in salbutamol-stimulated CHO-K1 cells assessed as CRE-SPAP level by […]; format: functional, cell-based
Target sequence in this assay (P07550 whole entry): as above

[3] = biological target: T2, Beta-1 adrenergic receptor (Homo sapiens, UniProt P08588); test: Antagonist activity at human beta-1 adrenergic receptor site 2 expressed in CGP 12177-stimulated CHO-K1 cells assessed as CRE-SPAP level by […]
[4] = biological target: T3, Beta-3 adrenergic receptor (Homo sapiens, UniProt P13945); test: Displacement of [3H]-CGP 12177 from human beta-3 adrenergic receptor expressed in CHOK1 cells; format: cell-based, CHO-K1
Target sequence in this assay (P13945 whole entry): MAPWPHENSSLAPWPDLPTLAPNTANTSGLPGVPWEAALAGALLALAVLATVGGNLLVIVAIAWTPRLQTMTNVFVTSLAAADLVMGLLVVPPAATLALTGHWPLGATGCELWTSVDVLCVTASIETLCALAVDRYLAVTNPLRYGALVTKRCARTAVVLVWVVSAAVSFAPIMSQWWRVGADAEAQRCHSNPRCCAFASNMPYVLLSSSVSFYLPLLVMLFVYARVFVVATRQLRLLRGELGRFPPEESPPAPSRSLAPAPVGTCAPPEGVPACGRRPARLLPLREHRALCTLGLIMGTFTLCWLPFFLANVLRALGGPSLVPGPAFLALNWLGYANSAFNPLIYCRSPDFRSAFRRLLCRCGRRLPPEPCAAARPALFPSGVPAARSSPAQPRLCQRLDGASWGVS

[5] = biological target: T3, Beta-3 adrenergic receptor; test: Antagonist activity at human beta-3 adrenergic receptor expressed in fenoterol-stimulated CHOK1 cells assessed as CRE-SPAP level by […]; format: functional, cell-based, CHO-K1
In short: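 CHO-K1 cells stably co-expressing human β3-AR (790 fmol/mg protein) and a six-CRE SPAP reporter, grown to confluence. Fenoterol was the stimulating agonist. SPAP secreted into the medium was measured 5–6 h after agonist addition. Fixed antagonist concentrations of 10, 100 or 1000 nM were used. The Stephenson partial-agonist method was used where partial agonism occurred.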
Target sequence in this assay (P13945 whole entry): as above

[6] = biological target: T2, Beta-1 adrenergic receptor; test: Antagonist activity at human beta-1 adrenergic receptor site 1 expressed in cimeterol-stimulated CHO-K1 cells assessed as CRE-SPAP level by […]; format: functional, cell-based
[7] = biological target: T2, Beta-1 adrenergic receptor; test: biochemical
[8] = biological target: T1, Beta-2 adrenergic receptor; test: Binding affinity to human beta-2 adrenergic receptor expressed in CHOK1 cells at 3 nM preincubated with 1 to 100 nM beta-2 adrenergic receptor antagonist ICI 118551 for 30 mins measured after 18 hrs by confocal imaging; format: cell-based; settings: CHO-K1
In short: (§1)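 Live confocal imaging at room temperature in HEPES-buffered saline. CHO-K1 cells expressing human β2-AR were grown at least 18 h to 80–100% confluence. Where used, antagonists (ICI 118551 1–100 nM; CGP 20712A) were preincubated for 30 min, then 3 nM fluorescent ligand was added for 10 min. Imaging was done in its continued presence, with 633 nm excitation and emission through a 650 nm long-pass filter. Control CHO-K1 cells lacked the receptor.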
Target sequence in this assay (P07550 whole entry, looked up): as the sequence (P07550 whole entry) above

[9] = biological target: T1, Beta-2 adrenergic receptor; test: Binding affinity to human beta-2 adrenergic receptor expressed in CHOK1 cells at 3 nM after 18 hrs by confocal imaging; format: cell-based; settings: CHO-K1; in short: as §1
Target sequence in this assay (P07550 whole entry, looked up): as the sequence (P07550 whole entry) above

[10] = biological target: T1, Beta-2 adrenergic receptor; test: Binding affinity to human beta-2 adrenergic receptor expressed in CHOK1 cells at 3 nM preincubated with > 10 uM beta-1 adrenergic receptor antagonist CGP 20712A for 30 mins measured after 18 hrs by confocal imaging; format: cell-based; settings: CHO-K1; in short: as §1
Target sequence in this assay (P07550 whole entry, looked up): as the sequence (P07550 whole entry) above

[11] = biological target: T3, Beta-3 adrenergic receptor; test: Partial agonist activity at human beta-3 adrenergic receptor expressed in CHOK1 cells assessed as CRE-SPAP production at 1 uM by […] relative to 10 uM isoprenaline; format: functional, cell-based; settings: CHO-K1
In short: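 CHO-K1 cells co-expressing human β3-AR and a CRE-SPAP reporter. SPAP secretion was measured 5–6 h after ligand addition. The response to 1 μM ligand alone is expressed as a percentage of the response to 10 μM isoprenaline within the same experiment. Values are mean ± SE of n separate experiments.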
Target sequence in this assay (P13945 whole entry, looked up): as the sequence (P13945 whole entry) above

T2 sequence (P08588 whole entry): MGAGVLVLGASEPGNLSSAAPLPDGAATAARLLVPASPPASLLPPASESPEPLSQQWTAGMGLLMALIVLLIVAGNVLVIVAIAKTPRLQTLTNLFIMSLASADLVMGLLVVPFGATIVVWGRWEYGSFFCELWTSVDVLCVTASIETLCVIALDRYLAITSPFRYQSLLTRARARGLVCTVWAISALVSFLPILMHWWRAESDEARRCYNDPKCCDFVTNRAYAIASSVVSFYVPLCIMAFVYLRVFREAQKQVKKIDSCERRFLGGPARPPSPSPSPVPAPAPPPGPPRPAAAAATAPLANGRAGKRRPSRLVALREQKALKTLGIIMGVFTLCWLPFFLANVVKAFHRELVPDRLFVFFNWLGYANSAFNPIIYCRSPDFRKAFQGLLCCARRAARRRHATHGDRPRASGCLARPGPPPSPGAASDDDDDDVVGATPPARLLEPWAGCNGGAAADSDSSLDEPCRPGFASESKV

| SMILES | Kd [1] [nM] | Kd [2] [nM] | Kd [3] [nM] | Kd [4] [nM] | Kd [5] [nM] | Kd [6] [nM] | Kd [7] [nM] | Activity [8] | Activity [9] | Activity [10] | Activity [11] [%] |
| --- | --- | --- | --- | --- | --- | --- | --- | --- | --- | --- | --- |
| O=C(CCCCCNC(=O)COc1ccc(/C=C/c2ccc3n2[B-](F)(F)[N+]2=C(c4cccs4)C=CC2=C3)cc1)NCCNC[C@H](O)COc1cccc2ccccc12 | 1.38 | 0.427 | 91.2 | 44.7 | 26.3 | 8.32 | 36.3 |  |  |  |  |
| O=C(CCCCCNC(=O)COc1ccc(/C=C/c2ccc3n2[B-](F)(F)[N+]2=C(c4cccs4)C=CC2=C3)cc1)NCCCCNC[C@H](O)COc1cccc2ccccc12 | 0.724 | 0.275 | 182 | 123 | 151 | 13.5 | 33.1 |  |  |  |  |
| O=C(CCCCCNC(=O)COc1ccc(/C=C/c2ccc3n2[B-](F)(F)[N+]2=C(c4cccs4)C=CC2=C3)cc1)NCCCCCCCCNC[C@H](O)COc1cccc2ccccc12 | 7.08 | 1.74 | 794 | 67.6 | 141 | 52.5 | 186 |  |  |  |  |
| O=C(CCCCCNC(=O)COc1ccc(/C=C/c2ccc3n2[B-](F)(F)[N+]2=C(c4cccs4)C=CC2=C3)cc1)NCCOCCOCCNC[C@H](O)COc1cccc2ccccc12 | 0.617 | 0.295 | 67.6 | 81.3 | 107 | 3.47 | 17.4 | inactive | inactive | inactive |  |
| C=CCc1ccccc1OC[C@@H](O)CNCCNC(=O)CCCCCNC(=O)COc1ccc(/C=C/c2ccc3n2[B-](F)(F)[N+]2=C(c4cccs4)C=CC2=C3)cc1 | 2.88 | 1.82 | 74.1 | 69.2 | 41.7 | 46.8 | 91.2 |  |  |  | 56.6 |
| C=CCc1ccccc1OC[C@@H](O)CNCCOCCOCCNC(=O)CCCCCNC(=O)COc1ccc(/C=C/c2ccc3n2[B-](F)(F)[N+]2=C(c4cccs4)C=CC2=C3)cc1 | 0.933 | 0.427 | 41.7 | 100 | 61.7 | 7.59 | 22.4 |  |  |  | 63.5 |
| C=CCc1ccccc1OCC(O)CNC(C)C (stereo not drawn) |  |  |  |  |  |  |  |  |  |  | 62.4 |
| CC(C)NCC(O)COc1cccc2[nH]ccc12 (stereo not drawn) |  |  |  |  |  |  |  |  |  |  | 85.2 |
| O=C(CCCCCNC(=O)COc1ccc(/C=C/c2ccc3n2[B-](F)(F)[N+]2=C(c4cccs4)C=CC2=C3)cc1)NCCNCC(O)COc1cccc2ccccc12 (racemic) | 2.75 | 2.57 | 355 | 93.3 | 63.1 | 75.9 | 89.1 |  |  |  |  |
| O=C(CCCCCNC(=O)COc1ccc(/C=C/c2ccc3n2[B-](F)(F)[N+]2=C(c4cccs4)C=CC2=C3)cc1)NCCCCNCC(O)COc1cccc2ccccc12 (racemic) | 1.35 | 0.741 | 240 | 105 | 79.4 | 30.9 | 56.2 |  |  |  |  |
| O=C(CCCCCNC(=O)COc1ccc(/C=C/c2ccc3n2[B-](F)(F)[N+]2=C(c4cccs4)C=CC2=C3)cc1)NCCCCCCCCNCC(O)COc1cccc2ccccc12 (racemic) | 5.75 | 2.51 | < 1000 | 77.6 | 115 | 219 |  |  |  |  |  |
| O=C(CCCCCNC(=O)COc1ccc(/C=C/c2ccc3n2[B-](F)(F)[N+]2=C(c4cccs4)C=CC2=C3)cc1)NCCOCCOCCNCC(O)COc1cccc2ccccc12 (racemic) | 3.31 | 0.437 | 112 | 295 | 57.5 | 41.7 | 72.4 |  |  |  |  |
| C=CCc1ccccc1OCC(O)CNCCNC(=O)CCCCCNC(=O)COc1ccc(/C=C/c2ccc3n2[B-](F)(F)[N+]2=C(c4cccs4)C=CC2=C3)cc1 (racemic) | 2.34 | 1.58 | 120 | 46.8 | 23.4 | 43.7 | 55 |  |  |  | 60.6 |
| C=CCc1ccccc1OCC(O)CNCCOCCOCCNC(=O)CCCCCNC(=O)COc1ccc(/C=C/c2ccc3n2[B-](F)(F)[N+]2=C(c4cccs4)C=CC2=C3)cc1 (racemic) | 1.23 | 0.617 | 77.6 | 81.3 | 57.5 | 17.4 | 31.6 |  |  |  | 49.6 |
| O=C(CCCCCNC(=O)COc1ccc(/C=C/c2ccc3n2[B-](F)(F)[N+]2=C(c4cccs4)C=CC2=C3)cc1)NCCNCC(O)COc1cccc2[nH]ccc12 (racemic) | 46.8 | 30.2 | < 1000 | 331 | 178 | 302 | 871 |  |  |  | 49.4 |
| O=C(CCCCCNC(=O)COc1ccc(/C=C/c2ccc3n2[B-](F)(F)[N+]2=C(c4cccs4)C=CC2=C3)cc1)NCCOCCOCCNCC(O)COc1cccc2[nH]ccc12 (racemic) | 11 | 7.24 | < 1000 | 380 | 288 | 38 | 97.7 |  |  |  | 53.2 |
